esBAF inh: blocks esBAF chromatin remodeling in mouse ES cells | Bmi1-luciferase knock-in reporter, 24 h; 100% = twice the neutral-well signal | reporter increase, % at 12.5 µM | 350,000 tested, 2% active | AID 602393; in the data active = activation above about 40%; inconclusive = no clear call, values can overlap the other calls;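 note: 0% = median of the plate's neutral control wells and 100% = double that signal; a rise in the Bmi1 reporter signal indicates esBAF inhibition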
XiGFP reactiv: reactivates the inactive X chromosome in mouse fibroblasts | XiGFP mouse fibroblasts, % GFP-positive cells imaging, 3 d; cells co-treated with 5-aza-dC sensitizer; scaled so ellipticine positive control = 100% | activation, % at 7.58 µM | 360,000 tested, 0.055% active | AID 743238;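 active = mean normalized replicate activation at least 10% and every replicate at or above 10%; inconclusive = only one of the two criteria met; inactive = mean below 10% and not all replicates reach 10%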;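 note: 0% = median of on-plate neutral control wells and 100% = ellipticine 6 µM median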
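Material: SV40-immortalized XiGFP fibroblast cells, line 68-5-11 | Buffer or medium: DMEM containing 5-aza-dC | Dosing: One concentration, pinned | Times: 3 d treatment, 15 min room-temperature fixation | Controls: Ellipticine 6 µM positive control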
NSD2 inh: inhibitors of human histone methyltransferase NSD2 | O96028 | NSD2 peptide methylation, AlphaScreen, 120 min | inhibition, % at 12.5 µM | 310,000 tested, 0.54% active; in the data active = inhibition above about 50%
MITF TRPM1 HTS: activators of MITF-driven TRPM1 promoter activity in SK-MEL-5 cells | activation, % at 12.5 µM | AID 588334 | 300,000 tested, 0.75% active | SK-MEL-5 TRPM1-promoter luciferase, 24 h; % of positive control, neutral wells = 0;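 active = mean activation of at least 80% with every replicate also reaching 80%; inconclusive = mean reaches 80% but some replicate falls short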;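 note: 0% = neutral control wells and 100% = parthenolide positive control wells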
Casp6 inh: blocks human caspase-6 cleavage activity. P55212. purified caspase-6, Z-VEID-R110 cleavage fluorescence. inhibition, % at 12.5 µM. 350,000 tested, 0.53% active;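 active = mean inhibition across replicates at least about 35%, with every replicate also reaching that limit, limit read from the data; inconclusive = only one of the two criteria met; inactive = neither criterion met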;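 note: 0% = median of neutral control wells and 100% = no fluorescence left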
Target sequence (P55212 24-179 limits assumed): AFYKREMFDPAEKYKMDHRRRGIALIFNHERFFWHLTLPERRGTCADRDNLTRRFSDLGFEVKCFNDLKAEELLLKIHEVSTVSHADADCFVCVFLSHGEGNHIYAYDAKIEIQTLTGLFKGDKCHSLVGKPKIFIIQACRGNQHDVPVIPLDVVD
Target sequence (P55212 194-293 limits assumed): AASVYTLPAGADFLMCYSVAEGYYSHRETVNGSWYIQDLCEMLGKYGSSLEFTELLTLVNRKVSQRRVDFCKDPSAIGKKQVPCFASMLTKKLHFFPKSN
Wnt act: activators of Wnt/beta-catenin signaling. Wnt/beta-catenin reporter cell assay, activator, plate reader. activation, % at 9.35 µM. 300,000 tested, 1.2% active; in the data active = activation above about 30%, passing the limit was not always enough; inconclusive = no clear call, values can overlap the other calls;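 note: 0% = neutral control wells and 100% = positive control wells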
* = called active by the depositor; ? = inconclusive; · = no result shown; ! = repeats disagree. A selection: hits, their analogues and other compounds. The true share with any hit is near 3%.

SMILES	esBAF inh	XiGFP reactiv	NSD2 inh	MITF TRPM1 HTS	Casp6 inh	Wnt act
Cc1noc(C)c1NC(=O)N[C@@H]1C=C[C@@H](CC(=O)NCc2ccc(Cl)c(Cl)c2)O[C@H]1CO	2	0	·	·	1	·
Cc1sc2nc3ccc(N4CCCC4)nn3c(=O)c2c1C	52*	0	·	31	12	5
CO[C@H](CN(C)Cc1cc(F)ccc1F)[C@@H](C)CN(C(=O)Nc1ccc(F)cc1)[C@@H](C)CO	0	0	·	·	0	·
O=C1C2C3C=CC(CC3)C2C(=O)N1c1nccs1 (centres undefined)	·	0	27	-4	67*	-1
Cc1ccc2c(C)c(C(=O)N(C)C(C)c3ccncn3)oc2c1C (centres undefined)	51*	0	23	8	-7	5
CCc1ccc(CNc2ccc3c(c2)ncn3C(C)(C)C)cc1	51*	0	28	35	-3	29
Cc1c(C(=O)Nc2ccccn2)oc2ccccc12	-5	·	-2	23	2	?
CN1C(=O)/C(=C2\SC(N)=NC2=O)c2ccccc21	·	·	1	9	·	·
O=C(NCC(c1ccco1)N1CCc2ccccc21)c1ccc([N+](=O)[O-])cc1 (centres undefined)	-3	0	-1	2	72*	-3
CC(=O)Nc1ccc2c(c1)CC(=O)N(C)C[C@H](C)[C@@H](CN(C)C(=O)NC(C)C)O2	·	0	·	·	·	·
CC1CCCC(NC(=O)COC(=O)c2ccc([N+](=O)[O-])o2)C1C (centres undefined)	·	0	-3	-9	0	-6
CCOC(=O)C1CCCN(C(=O)COC(=O)c2cccs2)C1 (centres undefined)	3	0	-2	23	-1	-5
COCC(=O)N(C)C[C@H]1Oc2cc(C3=CCCC3)ccc2S(=O)(=O)N([C@H](C)CO)C[C@@H]1C	4	1	·	·	·	·
CN(CCO)C(=O)c1ccc(-c2nn(C)c(=O)c3ccccc23)cc1	·	0	-3	-14	3	34*
Cc1cccc(-c2cc3nc(C)cc(NCCCN(C)C)n3n2)c1	-8	·	3	20	·	·
Cc1ccc(Cc2cnc(N3C(=N)SC(c4ccccc4)C3=O)s2)cc1 (centres undefined)	53*	0	-1	6	·	2
Cc1cccn2cc(-c3ccccc3)nc12	·	·	-4	38	·	·
O=C(N/N=C/c1cccc(OCc2ccccc2)c1)c1cccs1	46*	·	0	·	·	39*
O=C(c1ccncc1)N1CCCCN2[C@H](C1)[C@H](c1ccc(C#Cc3ccccn3)cc1)[C@@H]2CO	·	0	·	·	37*	·
[O-][n+]1ccc(C2CC2)cc1	4	·	-1	·	·	39*
CCOC(=O)C1=C(COC(=O)c2cccc(N(C)C)c2)NC(=O)NC1C (centres undefined)	60*	0	2	78	6	38*
Cc1ccc(C(=O)Nc2cc3c(cc2Cl)OCCCO3)cc1	69*	·	-4	72	·	·
N#Cc1nc(-c2cccc3ccccc23)oc1N1CCCCC1	6	·	-7	78	·	·
CCS(=O)(=O)Nc1ccc2c(c1)C(=O)N(C)[C@H]1CC[C@H](CC(=O)NCCCN3CCOCC3)O[C@H]1CO2	-2	0	·	·	39*	·
COc1ccc(/C(C)=N/NC(=O)c2ccccc2OCc2ccccc2)c(OC)c1	50*	0	-3	45	-3	·
SMILES	esBAF inh	XiGFP reactiv	NSD2 inh	MITF TRPM1 HTS	Casp6 inh	Wnt act
CO[C@@H]1CN(C)C(=O)c2cc(NC(=O)C3CC3)ccc2OC[C@@H](C)N(Cc2ccc(F)cc2)C[C@H]1C	2	1	·	·	4	·
CC(=O)NCc1ccc(-c2nc3ccccc3s2)cc1	-13	0	-11	-1	1	14
c1ccc(CSc2ccc(-c3cccnc3)nn2)cc1	59*	0	1	89*	1	-1
CC(=O)Nc1ccc(NC(=O)c2oc3cc(C)c(C)cc3c2C)cc1	3	0	·	11	3	-2
CN1CCc2c(sc(NC(=O)Cc3ccccc3)c2C(N)=O)C1	-7	1	·	·	0	2
O=C(c1ccc(F)cc1)N1CCCCN2[C@H](CO)[C@H](c3ccc(-c4ccc(F)cc4)cc3)[C@H]2C1	·	·	·	·	-3	·
O=C(NCCN1C(=O)S/C(=C\c2ccc(Cl)cc2Cl)C1=O)C1=COCCO1	13	0	2	29	39*	9
CC(C)NC(=O)C1C(c2ccc(C(F)(F)F)cc2)=Nc2ccccc2N1C(=O)c1ccco1 (centres undefined)	·	0	·	·	0	-1
Cc1cc(C)nc(N2CCN(S(=O)(=O)c3ccc(F)cc3)CC2)n1	7	0	-7	·	38*	-1
O=C(Nc1cc2c(cc1Br)OCCCO2)c1cccnc1	-4	0	1	10	0	5
COc1ccc(OCc2cc(C(=O)N3C[C@@H](C)O[C@@H](C)C3)no2)c(Cl)c1	42*	0	-2	70	1	13
CN1CCSc2ccc(C(=O)Nc3cc(F)ccc3F)cc21	13	·	-13	97*	0	43*
Oc1ccc(-c2nnc(SCc3ccccc3)o2)cc1	49*	0	-4	114*	-1	17
CCCc1cc(C(=O)Nc2ccc(C(C)=O)cc2)no1	6	0	·	31	-4	14
O=C(Cc1ccccc1)Nc1nnc(-c2cccc([N+](=O)[O-])c2)s1	·	0	-1	1	·	-5
CCOC(=O)c1sc(=NC(=O)c2ccc(C)cc2)n(C)c1C	·	0	-5	32	·	31*
COCOc1ccc(-c2cc(=O)c3c(O)cc(OCOC)cc3o2)cc1	88*	·	·	·	2	15
COCc1cc(C)nc2sc(C(=O)Nc3ccc(OC)cc3)c(N)c12	33	0	-1	·	0	5
COc1ccc(-c2nnc(-c3cccnc3)o2)cc1	31	·	14	·	·	36*
O=C(N/N=C/c1cccc(F)c1)c1cc(-c2ccco2)nc2ccccc12	79*	·	2	9	·	20
CC(C)(C)[S@](=O)N1Cc2cc(C(=O)NCc3ccc4c(c3)OCO4)nc(-c3cccc(-c4ccncc4)c3)c2[C@@H]1CCO	0	0	·	·	-2	·
COC(=O)C[C@@H]1CC[C@H]2[C@H](COc3ccc(NS(=O)(=O)c4ccc(F)cc4)cc3C(=O)N2C)O1	5	0	·	·	·	·
CC(C)NC(=O)N1CC2(C1)[C@@H](c1ccccc1)[C@H](CO)N2C(=O)C1CC1	·	0	·	·	1	·
Cn1cccc1C(=O)OCC(=O)N1CCc2ccccc21	25	0	-2	100*	2	53*
COc1ccc(-c2[nH]ncc2CNC(C)c2ccccc2Cl)cc1F (centres undefined)	-8	1	·	21	0	43*

Screening results (PubChem)
